Published values pooled from the literature.
Each line is one published result; the experiments were not run side by side.
Cell line: U-937
Read-out: cell growth or viability

SMILES | technique | time | IC50 [nM]
CCCCCCCCC1=CC2C=CC=CC1C2C1CCCCC1=O (stereo not drawn) | flow cytometry |  | 84
CC[C@]1(O)C[C@H]2CN(CCc3c([nH]c4ccccc34)[C@@](C(=O)OC)(c3cc4c(cc3OC)N(C=O)[C@H]3[C@@](O)(C(=O)OC)[C@H](OC(C)=O)[C@]5(CC)C=CCN6CC[C@]43[C@@H]65)C2)C1 | fluorescence | 72 h | 7.6
N[C@@H](CC(=O)N1CCN(C(c2ccc(F)cc2)c2ccc(F)cc2)CC1)C(=O)N1Cc2ccccc2C1 | ATP luminescence | 48 h | 27400
CC(=O)OCCC1=CC2C=CC=CC1C2C1CCCCC1=O (stereo not drawn) | flow cytometry |  | 167
CC(=O)O[C@H]1C(=O)[C@@]2(C)[C@H]([C@H](OC(=O)c3ccccc3)[C@]3(O)C[C@H](OC(=O)[C@H](O)[C@@H](NC(=O)c4ccccc4)c4ccccc4)C(C)=C1C3(C)C)[C@]1(OC(C)=O)CO[C@@H]1C[C@@H]2O |  | 72 h | 2.7
COc1cc2nccc(Oc3ccc(NC(=O)C4(C(=O)Nc5ccc(F)cc5)CC4)cc3)c2cc1OC | trypan blue | 72 h | 2990
CC(C)[C@H](N)C(=O)N1CCC[C@H]1B(O)O | ATP luminescence | 48 h | > 60000
COc1cc(-c2ncn(/C=C\C(=O)OC(C)C)n2)cc(C(F)(F)F)c1 |  | 72 h | 223
COc1cc(Nc2nccc(-c3cnn4nc(OC)ccc34)n2)cc(C(F)(F)F)c1 | ATP luminescence |  | 210
Nc1nc(Nc2ccc3c(c2)CC[C@@H](N2CCCC2)CC3)nn1-c1cc2c(nn1)-c1ccccc1CCC2 | trypan blue | 72 h | 1450
CCOC(=O)CCC1=CC2C=CC=CC1C2C1CCCCC1=O (stereo not drawn) | flow cytometry |  | 51
CCC[C@H](Nc1nc(-c2ccc(NC(=O)NCC)c(OC)c2)ncc1C)c1cccnc1 | fluorescence | 72 h | 33.1
CC(C)C[C@H](NC(=O)[C@H](Cc1ccccc1)NC(=O)c1cnccn1)B(O)O | ATP luminescence |  | 4.4
O=C1CCCCC1C1C2C=CC=CC1/C(=C/c1ccccc1)C2 (stereo not drawn) | flow cytometry |  | 77
C#CCSc1nc(Sc2nnnn2-c2ccccc2)c2nnn(Cc3ccc(OC)cc3)c2n1 | MTS | 6 days | 3230
